Laboratory results published in article PMC9715912 (Cell Reports, 2022).

Tests used:
Format in all cases: in vivo, Mus musculus
[1] = system: control and Tanycyte^ΔVegfa mice; assay: Metabolic efficiency; conditions: chow, daily i.p. insulin 20 nmol/kg, Fig 5F,G
Glycemic change = conditions: single i.p. insulin injection, mean ± SEM
[2] = system: arcuate nucleus of control and Tanycyte^ΔVegfa mice; conditions: 2-DG 250 mg/kg with Ex-4_Cy3 120 nmol/kg; data not shown
[3] = system: hypothalamus and hindbrain; conditions: 2-DG 250 mg/kg i.p. after 5 h food deprivation; Fig 3B
Outline: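 Mice food-deprived 5 h, then given 2-DG (250 mg/kg i.p.). […] Brains were dissected, dehydrated through a tetrahydrofuran series, cleared in dibenzylether and imaged by whole-brain light-sheet microscopy. Signal was autofluorescence-unmixed, and the volume of signal dispersion was quantified. Blood glucose was tracked; mean ± SEM.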

[4] = system: hypothalamus (ME/ARC) and other CVOs; conditions: 120 nmol/kg i.p., 15 min before sacrifice; 2D planes from LSFM; Fig 2A

Q: Which results are given for “insulin: Insulin (Novorupid, Flex pen, 8-9670-79-202-2), Novo Nordisk”?
A: change in fat oxidation in response to insulin, Tanycyte ΔVegfa mice [1]: comparable with vehicle; glycemic change (vehicle/insulin), Tanycyte ΔVegfa (Glycemic change; Tanycyte^ΔVegfa mice): 52% ± 2.08%; glycemic change (vehicle/insulin), controls (Glycemic change; control mice): 62% ± 5.7%

Q: With “Ex-4_Cy3: fluorescent Exendin-4 labeled with Cy3, Novo Nordisk” as the compound, how does the “total fluorescence intensity, control vs Tanycyte ΔVegfa” value [2] read?
A: comparable between groups

Q: For `O=CC[C@@H](O)[C@H](O)[C@H](O)CO` [2-DG, 2-deoxyglucose], which “blood glucose (counter-regulatory response)” value [3] is on record?
A: increased

Q: With “Ex-4_VT^750: fluorescent labeled Exendin4 (VT750), Novo Nordisk” as the compound, how does the “brain regions with Ex-4_VT750 signal after systemic administration” value [4] read?
A: detected in the ME/ARC, OLVT, AP, SFO, and choroid plexus
